Legend:
Details in all cases: stereoisomer not certain
OR13A1 (Homo sapiens) = OR13A1 (Homo sapiens) (UniProt Q8NGR1)
How it was run: (§1)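 Transient luciferase assays in mammalian cell lines were common, though methods varied by source. The values come from published papers and their supplementary material, with extra details from the original authors when needed. Responsive refers to a measured signal the original authors judged statistically different from baseline, and non-responsive (inactive) to the remainder.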

OR13C2 (Homo sapiens) = OR13C2 (Homo sapiens) (UniProt Q8NGS9)
How it was run: as §1

OR13C3 (Homo sapiens) = OR13C3 (Homo sapiens) (UniProt Q8NGS6)
How it was run: as §1

OR13C4 (Homo sapiens) = OR13C4 (Homo sapiens) (UniProt Q8NGS5)
How it was run: as §1

OR13C5 (Homo sapiens) = OR13C5 (Homo sapiens) (UniProt Q8NGS8)
How it was run: as §1

OR13C7 (Homo sapiens) = OR13C7 (Homo sapiens) (UniProt P0DN81)
How it was run: as §1

OR13C8 (Homo sapiens) = OR13C8 (Homo sapiens) (UniProt Q8NGS7)
How it was run: as §1

OR13C9 (Homo sapiens) = OR13C9 (Homo sapiens) (UniProt Q8NGT0)
How it was run: as §1

OR13D1 (Homo sapiens) = OR13D1 (Homo sapiens) (UniProt Q8NGV5)
How it was run: as §1

OR13F1 (Homo sapiens) = OR13F1 (Homo sapiens) (UniProt Q8NGS4)
How it was run: as §1

Measured: odorant receptor agonist call;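 also: active if original authors judged signal statistically different from baseline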

Chain of OR13C5 (Homo sapiens) (Q8NGS8 whole entry): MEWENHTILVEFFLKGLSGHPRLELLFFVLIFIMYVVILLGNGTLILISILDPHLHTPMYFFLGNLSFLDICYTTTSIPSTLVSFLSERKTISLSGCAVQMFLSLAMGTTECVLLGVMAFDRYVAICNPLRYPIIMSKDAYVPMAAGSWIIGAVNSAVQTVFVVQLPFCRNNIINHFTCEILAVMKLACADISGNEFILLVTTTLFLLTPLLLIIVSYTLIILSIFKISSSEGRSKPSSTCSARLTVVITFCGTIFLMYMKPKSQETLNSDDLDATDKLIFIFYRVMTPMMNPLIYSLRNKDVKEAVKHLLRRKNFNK
Chain of OR13D1 (Homo sapiens) (Q8NGV5 whole entry): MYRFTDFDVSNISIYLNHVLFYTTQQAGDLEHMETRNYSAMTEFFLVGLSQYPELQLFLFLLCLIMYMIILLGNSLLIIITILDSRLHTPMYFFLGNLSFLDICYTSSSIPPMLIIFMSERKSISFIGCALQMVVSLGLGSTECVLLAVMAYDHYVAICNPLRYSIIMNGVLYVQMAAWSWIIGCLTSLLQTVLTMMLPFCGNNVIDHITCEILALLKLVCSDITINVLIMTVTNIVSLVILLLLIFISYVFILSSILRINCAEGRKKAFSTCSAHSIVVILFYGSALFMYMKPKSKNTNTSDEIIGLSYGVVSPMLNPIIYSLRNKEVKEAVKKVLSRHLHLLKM
Chain of OR13A1 (Homo sapiens) (Q8NGR1 whole entry): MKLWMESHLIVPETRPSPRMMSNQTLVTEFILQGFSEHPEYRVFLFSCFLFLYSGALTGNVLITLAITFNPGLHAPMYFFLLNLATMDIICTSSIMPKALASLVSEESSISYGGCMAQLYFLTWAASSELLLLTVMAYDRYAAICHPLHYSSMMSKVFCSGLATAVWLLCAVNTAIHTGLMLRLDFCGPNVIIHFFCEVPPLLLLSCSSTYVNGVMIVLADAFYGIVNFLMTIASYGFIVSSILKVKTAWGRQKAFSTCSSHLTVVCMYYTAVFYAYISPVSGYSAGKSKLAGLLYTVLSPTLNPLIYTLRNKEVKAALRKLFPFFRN
Chain of OR13C4 (Homo sapiens) (Q8NGS5 whole entry): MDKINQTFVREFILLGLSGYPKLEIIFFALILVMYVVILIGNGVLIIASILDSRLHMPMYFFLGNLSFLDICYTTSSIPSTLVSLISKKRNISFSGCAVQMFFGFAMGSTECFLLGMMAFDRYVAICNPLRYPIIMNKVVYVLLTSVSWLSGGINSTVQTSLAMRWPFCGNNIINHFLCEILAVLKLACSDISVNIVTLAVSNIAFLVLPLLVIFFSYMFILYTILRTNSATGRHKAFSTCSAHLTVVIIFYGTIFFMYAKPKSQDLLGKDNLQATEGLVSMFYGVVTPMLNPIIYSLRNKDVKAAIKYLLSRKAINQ
Chain of OR13F1 (Homo sapiens) (Q8NGS4 whole entry): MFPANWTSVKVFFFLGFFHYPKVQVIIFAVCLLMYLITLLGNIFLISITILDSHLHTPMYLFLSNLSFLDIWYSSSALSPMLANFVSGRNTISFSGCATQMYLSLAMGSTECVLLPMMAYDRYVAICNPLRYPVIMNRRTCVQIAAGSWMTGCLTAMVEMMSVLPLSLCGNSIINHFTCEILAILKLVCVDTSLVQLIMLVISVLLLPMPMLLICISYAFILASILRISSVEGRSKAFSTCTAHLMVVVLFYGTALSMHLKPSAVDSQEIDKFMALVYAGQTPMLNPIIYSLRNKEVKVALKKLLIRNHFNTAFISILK
Chain of OR13C3 (Homo sapiens) (Q8NGS6 whole entry): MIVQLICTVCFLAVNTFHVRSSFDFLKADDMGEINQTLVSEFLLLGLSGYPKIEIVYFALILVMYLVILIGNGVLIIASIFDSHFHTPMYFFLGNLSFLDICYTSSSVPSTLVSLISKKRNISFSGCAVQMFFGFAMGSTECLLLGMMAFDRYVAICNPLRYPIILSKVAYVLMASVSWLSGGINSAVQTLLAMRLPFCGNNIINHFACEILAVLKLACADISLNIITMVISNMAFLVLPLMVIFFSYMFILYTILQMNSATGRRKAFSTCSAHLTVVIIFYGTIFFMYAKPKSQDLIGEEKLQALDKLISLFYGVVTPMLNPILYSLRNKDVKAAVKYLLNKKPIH
Chain of OR13C9 (Homo sapiens) (Q8NGT0 whole entry): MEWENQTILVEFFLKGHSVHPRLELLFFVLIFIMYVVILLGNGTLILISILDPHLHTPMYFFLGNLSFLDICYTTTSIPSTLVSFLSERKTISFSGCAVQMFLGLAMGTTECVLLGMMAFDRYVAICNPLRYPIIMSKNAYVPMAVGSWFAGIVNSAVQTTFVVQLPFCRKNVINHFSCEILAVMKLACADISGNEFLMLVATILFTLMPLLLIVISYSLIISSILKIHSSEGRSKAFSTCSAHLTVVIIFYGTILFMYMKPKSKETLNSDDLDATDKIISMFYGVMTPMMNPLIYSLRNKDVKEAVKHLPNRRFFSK
Chain of OR13C8 (Homo sapiens) (Q8NGS7 whole entry): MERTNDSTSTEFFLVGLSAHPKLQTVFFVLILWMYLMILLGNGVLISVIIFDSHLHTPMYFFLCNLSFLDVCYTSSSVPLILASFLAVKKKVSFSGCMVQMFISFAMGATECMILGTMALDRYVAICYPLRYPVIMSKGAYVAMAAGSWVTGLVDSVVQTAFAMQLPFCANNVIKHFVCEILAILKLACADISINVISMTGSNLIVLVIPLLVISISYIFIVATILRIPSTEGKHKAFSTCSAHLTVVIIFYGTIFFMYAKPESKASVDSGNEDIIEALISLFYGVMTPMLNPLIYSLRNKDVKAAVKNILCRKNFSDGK
Chain of OR13C2 (Homo sapiens) (Q8NGS9 whole entry): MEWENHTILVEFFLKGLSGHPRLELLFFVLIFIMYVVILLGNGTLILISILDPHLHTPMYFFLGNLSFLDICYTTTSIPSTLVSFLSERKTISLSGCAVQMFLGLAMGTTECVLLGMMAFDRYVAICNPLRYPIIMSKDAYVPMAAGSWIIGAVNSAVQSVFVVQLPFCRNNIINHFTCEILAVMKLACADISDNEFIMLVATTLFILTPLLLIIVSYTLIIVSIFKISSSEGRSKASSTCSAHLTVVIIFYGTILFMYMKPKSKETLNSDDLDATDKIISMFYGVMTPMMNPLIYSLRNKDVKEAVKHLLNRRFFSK
Chain of OR13C7 (Homo sapiens) (P0DN81 whole entry): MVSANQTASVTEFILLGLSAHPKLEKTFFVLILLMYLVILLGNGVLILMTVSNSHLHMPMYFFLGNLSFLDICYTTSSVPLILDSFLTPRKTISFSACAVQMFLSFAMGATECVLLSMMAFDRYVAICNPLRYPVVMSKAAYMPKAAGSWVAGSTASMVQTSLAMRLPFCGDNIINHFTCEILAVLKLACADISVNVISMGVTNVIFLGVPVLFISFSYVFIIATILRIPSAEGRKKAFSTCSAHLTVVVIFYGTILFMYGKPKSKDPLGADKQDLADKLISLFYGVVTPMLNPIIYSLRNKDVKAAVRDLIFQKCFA

Cc1c([N+](=O)[O-])c(C)c([N+](=O)[O-])c(C(C)(C)C)c1[N+](=O)[O-]
inactive: OR13A1 (Homo sapiens) | OR13C2 (Homo sapiens) | OR13C3 (Homo sapiens) | OR13C4 (Homo sapiens) | OR13C5 (Homo sapiens) | OR13C7 (Homo sapiens) | OR13C8 (Homo sapiens) | OR13C9 (Homo sapiens) | OR13D1 (Homo sapiens) | OR13F1 (Homo sapiens)

C=CCOC(=O)Cc1ccccc1
inactive: OR13A1 (Homo sapiens) | OR13C2 (Homo sapiens) | OR13C3 (Homo sapiens) | OR13C4 (Homo sapiens) | OR13C5 (Homo sapiens) | OR13C8 (Homo sapiens) | OR13C9 (Homo sapiens) | OR13D1 (Homo sapiens) | OR13F1 (Homo sapiens)

Reference: the M2OR odorant receptor database
